Substitutions are numbered along the chain they refer to.
What was measured:
Type in all cases: in vitro ADME
AKR1C1 = AKR1C1 (Homo sapiens, UniProt Q04828); assay: Metabolite identification, overnight incubation with recombinant AKR1C1; conditions: 200 µM EXE, 18-h incubation, 1.5 µg recombinant AKR1C1
Outline: (§1)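 Wildtype enzyme was His-tagged, expressed in E. coli BL21 (IPTG induction), Ni-NTA purified and dialysed against PBS. It was stopped with ice-cold acetonitrile and centrifuged. UPLC/ESI+ full scan (m/z 100–450) was followed by targeted MS/MS transitions. Retention times were matched to synthetic 17α/17β-dihydro standards.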

AKR1C4 Ser145Cys = target: T1, AKR1C4 Ser145Cys (Homo sapiens, UniProt P17516, S145C); assay: Kinetics of EXE reduction to 17β-DHE, recombinant AKR1C4 Ser145Cys
T1 sequence (P17516 1-323 S145C): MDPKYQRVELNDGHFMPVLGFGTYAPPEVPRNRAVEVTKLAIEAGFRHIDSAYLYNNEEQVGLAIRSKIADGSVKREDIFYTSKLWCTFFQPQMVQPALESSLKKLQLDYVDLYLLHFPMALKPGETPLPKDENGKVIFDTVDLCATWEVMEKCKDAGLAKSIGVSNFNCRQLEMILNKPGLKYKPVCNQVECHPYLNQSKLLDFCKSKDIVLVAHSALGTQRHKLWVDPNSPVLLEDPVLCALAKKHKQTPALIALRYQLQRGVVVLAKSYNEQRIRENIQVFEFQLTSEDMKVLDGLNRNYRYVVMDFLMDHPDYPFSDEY

AKR1C4 Leu311Val = target: T2, AKR1C4 Leu311Val (Homo sapiens, UniProt P17516, L311V); assay: Kinetics of EXE reduction to 17β-DHE, recombinant AKR1C4 Leu311Val
T2 sequence (P17516 1-323 L311V): T1 sequence (P17516 1-323 S145C) with C145S, L311V

AKR1C4 [1] = target: T3, AKR1C4 (Homo sapiens, UniProt P17516); assay: Kinetics of EXE reduction to 17β-DHE, recombinant AKR1C4; conditions: wildtype AKR1C4; for VMAX: normalized to enzyme purity
T3 sequence (P17516 1-323): T1 sequence (P17516 1-323 S145C) with C145S

CBR1 = target: T4, CBR1 (Homo sapiens, UniProt P16152); assay: Kinetics of EXE reduction to 17β-DHE, recombinant CBR1; conditions: for CLINT: VMAX/KM
T4 sequence (P16152 1-277): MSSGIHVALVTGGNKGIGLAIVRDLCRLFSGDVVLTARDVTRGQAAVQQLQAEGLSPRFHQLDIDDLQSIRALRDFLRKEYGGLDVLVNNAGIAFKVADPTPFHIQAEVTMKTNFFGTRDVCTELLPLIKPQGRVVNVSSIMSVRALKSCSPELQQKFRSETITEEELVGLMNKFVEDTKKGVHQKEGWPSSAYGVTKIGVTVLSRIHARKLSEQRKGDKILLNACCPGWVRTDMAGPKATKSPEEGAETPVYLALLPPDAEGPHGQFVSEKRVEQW

AKR1C4 [2] = target: T3, AKR1C4; assay: Metabolite identification, overnight incubation with recombinant AKR1C4; conditions: 200 µM EXE, 18-h incubation, 1.5 µg recombinant AKR1C4
Outline: as §1

AKR1C3 His5Gln = AKR1C3 His5Gln (Homo sapiens, UniProt P42330, H5Q); assay: Kinetics of EXE reduction to 17β-DHE, recombinant AKR1C3 His5Gln
Chain of AKR1C3 His5Gln (P42330 whole entry H5Q): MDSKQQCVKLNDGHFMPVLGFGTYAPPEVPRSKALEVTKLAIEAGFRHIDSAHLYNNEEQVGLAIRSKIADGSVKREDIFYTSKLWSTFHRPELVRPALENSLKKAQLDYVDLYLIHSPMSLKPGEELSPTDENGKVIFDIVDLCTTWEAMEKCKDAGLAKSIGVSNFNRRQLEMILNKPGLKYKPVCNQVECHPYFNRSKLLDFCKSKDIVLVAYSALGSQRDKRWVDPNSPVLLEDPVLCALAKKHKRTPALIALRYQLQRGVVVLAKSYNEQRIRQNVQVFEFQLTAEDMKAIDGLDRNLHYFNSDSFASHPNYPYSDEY

Chain of AKR1C1 (Q04828 whole entry): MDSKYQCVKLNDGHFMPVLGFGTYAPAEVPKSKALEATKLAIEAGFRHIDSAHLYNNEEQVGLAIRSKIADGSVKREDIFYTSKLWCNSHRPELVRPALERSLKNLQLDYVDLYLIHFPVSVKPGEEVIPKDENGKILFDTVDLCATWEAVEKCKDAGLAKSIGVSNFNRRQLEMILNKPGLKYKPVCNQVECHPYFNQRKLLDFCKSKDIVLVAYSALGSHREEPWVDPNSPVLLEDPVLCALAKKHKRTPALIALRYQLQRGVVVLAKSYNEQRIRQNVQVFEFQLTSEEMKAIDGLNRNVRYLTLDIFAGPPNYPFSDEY

C=C1C[C@@H]2[C@H](CC[C@]3(C)C(=O)CC[C@@H]23)[C@@]2(C)C=CC(=O)C=C12 [exemestane, 6-methylenandrosa-1,4-diene-3-17-dione]
metabolites formed (AKR1C1): only 17β-DHE formation | Km (AKR1C4 Ser145Cys; AKR1C4 Ser145Cys (rs3829125), 17β-DHE formation): 9.6 ± 2.4 µM | CLINT (AKR1C4 Ser145Cys; AKR1C4 Ser145Cys, VMAX/KM): 0.00061 µL/min/mg | VMAX (AKR1C4 Ser145Cys; AKR1C4 Ser145Cys, normalized to enzyme purity): 5.9 ± 1.1 picomoles·min^−1·mg^−1 | Km (AKR1C4 Leu311Val; AKR1C4 Leu311Val (rs17134592), 17β-DHE formation): 11.9 ± 2 µM | CLINT (AKR1C4 Leu311Val; AKR1C4 Leu311Val, VMAX/KM): 0.00053 µL/min/mg | VMAX (AKR1C4 Leu311Val; AKR1C4 Leu311Val, normalized to enzyme purity): 6.3 ± 0.8 picomoles·min^−1·mg^−1 | Km (AKR1C4 [1]; 17β-DHE formation): 9.7 ± 1.9 µM | CLINT (AKR1C4 [1]; VMAX/KM): 0.00024 µL/min/mg | VMAX (AKR1C4 [1]): 2.3 ± 0.6 picomoles·min^−1·mg^−1 | VMAX (AKR1C4 [1]; listed as EXE): 2.3 ± 0.6 picomoles·min^−1·mg^−1 | rate of EXE reduction by CBR1 relative to AKR1C2 (CBR1; VMAX, faster than AKR1C2): about 11 fold | rate of 17β-DHE formation by CBR1 relative to recombinant AKR1C enzymes (CBR1; more rapid than recombinant AKR1C enzymes): 11 to 403 fold | CLINT (CBR1; wildtype CBR1): 0.0035 µL/min/mg | CLINT (CBR1; wildtype CBR1, listed as EXE): 0.0035 µL/min/mg | VMAX (CBR1; wildtype CBR1, normalized to enzyme purity): 928 ± 244 picomoles·min^−1·mg^−1 | metabolites formed (AKR1C4 [2]): both stereoisomers of DHE | Km (AKR1C3 His5Gln; AKR1C3 His5Gln (rs12529), 17β-DHE formation): 17.9 ± 2.9 µM | CLINT (AKR1C3 His5Gln; AKR1C3 His5Gln, VMAX/KM): 0.00021 µL/min/mg | VMAX (AKR1C3 His5Gln; AKR1C3 His5Gln, normalized to enzyme purity): 3.8 ± 0.1 picomoles·min^−1·mg^−1

From PMC5088049 (Pharmacogenetics and genomics, 2016)
